From ChEMBL document CHEMBL1821590, “Novel dihydropyrimidines and its pyrazole derivatives: synthesis and pharmacological screening” (Eur J Med Chem, 2011)
≈ marks a conversion by molar mass, not a printed value.

Columns and labels:
Format in all cases: functional
[1] = Antioxidant activity assessed as nitric oxide radical scavenging activity after 150 mins
Method in brief: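 10 mM sodium nitroprusside (4 mL), PBS pH 7.4 (1 mL) and sample or ascorbic acid in DMSO (1 mL, 12.5–100 µg/mL), incubated 150 min at 25 °C. Nitrite detected with sulphanilic acid (5 min) then naphthylethylenediamine (30 min, diffused light). Read at […]. Triplicate. % inhibition = [1 − (Vt/Vc)] × 100. IC50 derived from it.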

[2] = Antioxidant activity assessed as hydrogen peroxide scavenging activity after 10 mins
Method in brief: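 H2O2 (20 mM) in PBS pH 7.4. 1 mL of sample or ascorbic acid in methanol (12.5–100 µg/mL) added to 2 mL H2O2 solution. A230 read after 10 min. % inhibition = [1 − (Vt/Vc)] × 100. Triplicate, averaged. IC50 derived from % inhibition across concentrations.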

[3] = Antioxidant activity assessed as inhibition of lipid peroxidation using egg lecithin liposomes incubated for 1 hr
Method in brief: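 Egg lecithin (3 mg/mL, phosphate buffer pH 7.4) sonicated 10 min to form liposomes. Sample or ascorbic acid (12.5–100 µg/mL) added. Peroxidation induced with FeCl3 and L-ascorbic acid, 1 h at 37 °C. Stopped with HCl/TCA/TBA/BHA, boiled 15 min, centrifuged, supernatant read at 532 nm. Triplicate. % inhibition vs control. IC50 derived.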

[4] = Antioxidant activity assessed as potassium ferricyanide ion reducing power after 20 mins
Method in brief: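 Oyaizu method. Samples or ascorbic acid in DMF (12.5–100 µg/mL) mixed with 0.2 M phosphate buffer pH 6.6 and 1% potassium ferricyanide, 20 min at 50 °C. 10% TCA added, centrifuged. Supernatant mixed with water and 0.1% FeCl3, read at 700 nm. % = [(Vt/Vc) − 1] × 100. IC50 derived.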

[5] = Antiinflammatory activity assessed as inhibition of albumin denaturation at 100 ug/ml by UV-visible spectrophotometry
Method in brief: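 Compounds dissolved in minimal DMF, diluted in PBS pH 7.4 (final DMF <2.5%). 1 mL test solution (100 µg/mL) plus 1 mL 1% albumin in PBS, 15 min at 27 ± 1 °C, then heated 10 min at 60 ± 1 °C. After cooling, turbidity read at 660 nm. % inhibition = [(Vt/Vc) − 1] × 100 against a no-drug control. Triplicate, averaged. Diclofenac standard.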

Metaphire posthuma [6] = assay: Anthelmintic activity against Pheretima posthuma assessed as time taken for complete parasite paralysis at 0.1% w/v
Method in brief: (§1)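 Earthworms (Pheretima posthuma) exposed to test solutions at 0.1, 0.2 and 0.5% w/v; time in minutes to complete paralysis (worms motionless) recorded. Albendazole as standard. Mean of three determinations ± S.D.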

Metaphire posthuma [7] = assay: Anthelmintic activity against Pheretima posthuma assessed as time taken for complete parasite paralysis at 0.2% w/v; method in brief: as §1
Metaphire posthuma [8] = assay: Anthelmintic activity against Pheretima posthuma assessed as time taken for complete parasite paralysis at 0.5% w/v; method in brief: as §1
Metaphire posthuma [9] = assay: Anthelmintic activity against Pheretima posthuma assessed as time taken for parasite death at 0.1% w/v
Method in brief: (§2)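 Earthworms (Pheretima posthuma, spelled Perituma posthuma in text) exposed to test compounds at 0.1, 0.2 and 0.5% w/v. Albendazole served as standard, with an untreated control. Paralysis was recorded as the time until worms became motionless, then time to death was recorded, in minutes. Each value is the mean of three determinations with S.D.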

Metaphire posthuma [10] = assay: Anthelmintic activity against Pheretima posthuma assessed as time taken for parasite death at 0.2% w/v; method in brief: as §2
Metaphire posthuma [11] = assay: Anthelmintic activity against Pheretima posthuma assessed as time taken for parasite death at 0.5% w/v; method in brief: as §2
Escherichia coli [12] = assay: Antimicrobial activity against Escherichia coli at 25 ug/ml by agar plate diffusion technique; conditions: read-out: IZ
Method in brief: (§3)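 Agar plate diffusion against E. coli, P. aeruginosa, S. aureus and B. subtilis, with compounds at 25, 50 and 100 µg/mL. Streptomycin as standard.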

Escherichia coli [13] = assay: Antimicrobial activity against Escherichia coli at 50 ug/ml by agar plate diffusion technique; conditions: read-out: IZ; method in brief: as §3
Escherichia coli [14] = assay: Antimicrobial activity against Escherichia coli at 100 ug/ml by agar plate diffusion technique; conditions: read-out: IZ; method in brief: as §3
Pseudomonas aeruginosa [15] = assay: Antimicrobial activity against Pseudomonas aeruginosa at 25 ug/ml by agar plate diffusion technique; conditions: read-out: IZ; method in brief: as §3
Pseudomonas aeruginosa [16] = assay: Antimicrobial activity against Pseudomonas aeruginosa at 50 ug/ml by agar plate diffusion technique; conditions: read-out: IZ; method in brief: as §3
Pseudomonas aeruginosa [17] = assay: Antimicrobial activity against Pseudomonas aeruginosa at 100 ug/ml by agar plate diffusion technique; conditions: read-out: IZ; method in brief: as §3
Bacillus subtilis [18] = assay: Antimicrobial activity against Bacillus subtilis at 25 ug/ml by agar plate diffusion technique; conditions: read-out: IZ; method in brief: as §3
Bacillus subtilis [19] = assay: Antimicrobial activity against Bacillus subtilis at 50 ug/ml by agar plate diffusion technique; conditions: read-out: IZ; method in brief: as §3
Bacillus subtilis [20] = assay: Antimicrobial activity against Bacillus subtilis at 100 ug/ml by agar plate diffusion technique; conditions: read-out: IZ; method in brief: as §3
Staphylococcus aureus [21] = assay: Antimicrobial activity against Staphylococcus aureus at 25 ug/ml by agar plate diffusion technique; conditions: read-out: IZ; method in brief: as §3
Staphylococcus aureus [22] = assay: Antimicrobial activity against Staphylococcus aureus at 50 ug/ml by agar plate diffusion technique; conditions: read-out: IZ; method in brief: as §3
Staphylococcus aureus [23] = assay: Antimicrobial activity against Staphylococcus aureus at 100 ug/ml by agar plate diffusion technique; conditions: read-out: IZ; method in brief: as §3
Candida albicans [24] = assay: Antimicrobial activity against Candida albicans at 25 ug/ml by paper disc method; conditions: read-out: IZ
Method in brief: (§4)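 Paper disc method against A. niger and C. albicans, with compounds at 25, 50 and 100 µg/mL. Amphotericin-B as standard.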

Candida albicans [25] = assay: Antimicrobial activity against Candida albicans at 50 ug/ml by paper disc method; conditions: read-out: IZ; method in brief: as §4
Candida albicans [26] = assay: Antimicrobial activity against Candida albicans at 100 ug/ml by paper disc method; conditions: read-out: IZ; method in brief: as §4
Aspergillus niger [27] = assay: Antimicrobial activity against Aspergillus niger at 25 ug/ml by paper disc method; conditions: read-out: IZ; method in brief: as §4
Aspergillus niger [28] = assay: Antimicrobial activity against Aspergillus niger at 50 ug/ml by paper disc method; conditions: read-out: IZ; method in brief: as §4
Aspergillus niger [29] = assay: Antimicrobial activity against Aspergillus niger at 100 ug/ml by paper disc method; conditions: read-out: IZ; method in brief: as §4

Row | Compound | IC50 [1] | IC50 [2] | IC50 [3] | IC50 [4] | inhibition [5] | Time (Metaphire posthuma [6]) | Time (Metaphire posthuma [7]) | Time (Metaphire posthuma [8]) | Time (Metaphire posthuma [9]) | Time (Metaphire posthuma [10]) | Time (Metaphire posthuma [11]) | zone of inhibition at 25 µg/mL (Escherichia coli [12]) | zone of inhibition at 50 µg/mL (Escherichia coli [13]) | zone of inhibition at 100 µg/mL (Escherichia coli [14]) | zone of inhibition at 25 µg/mL (Pseudomonas aeruginosa [15]) | zone of inhibition at 50 µg/mL (Pseudomonas aeruginosa [16]) | zone of inhibition at 100 µg/mL (Pseudomonas aeruginosa [17]) | zone of inhibition at 25 µg/mL (Bacillus subtilis [18]) | zone of inhibition at 50 µg/mL (Bacillus subtilis [19]) | zone of inhibition at 100 µg/mL (Bacillus subtilis [20]) | other results
1 | Cn1c(NN)nc(-c2ccccc2F)c(C#N)c1=O | 60 µg/mL (≈ 231 µM) | 49 µg/mL (≈ 189 µM) | 43 µg/mL (≈ 166 µM) | 50 µg/mL (≈ 193 µM) | 42.1% | 54.93 min | 51.34 min | 48.77 min | 68.45 min | 65.43 min | 61.02 min | 9.85 mm | 13.5 mm | 15.3 mm | 9 mm | 13.8 mm | 15.4 mm | 13.1 mm | 15.7 mm | 21.6 mm | zone of inhibition at 25 µg/mL (Staphylococcus aureus [21]): 13.6 mm; zone of inhibition at 50 µg/mL (Staphylococcus aureus [22]): 17.3 mm; zone of inhibition at 100 µg/mL (Staphylococcus aureus [23]): 22.2 mm; zone of inhibition at 25 µg/mL (Candida albicans [24]): 11.8 mm; zone of inhibition at 50 µg/mL (Candida albicans [25]): 17 mm; zone of inhibition at 100 µg/mL (Candida albicans [26]): 19.2 mm; zone of inhibition at 25 µg/mL (Aspergillus niger [27]): 11.1 mm; zone of inhibition at 50 µg/mL (Aspergillus niger [28]): 14 mm; zone of inhibition at 100 µg/mL (Aspergillus niger [29]): 19.6 mm
2 | CCOC(=O)c1cnn(-c2nc(-c3cccs3)c(C#N)c(=O)n2C)c1N | 98 µg/mL (≈ 265 µM) | 109 µg/mL (≈ 294 µM) | 97 µg/mL (≈ 262 µM) | 79 µg/mL (≈ 213 µM) | 44.6% | 42.48 min | 40.12 min | 43.59 min | 47.38 min | 49.67 min | 47.44 min | 12.5 mm | 13.1 mm | 16.1 mm | 9.67 mm | 12.7 mm | 18.8 mm | 12.9 mm | 15.1 mm | 18.7 mm | zone of inhibition at 25 µg/mL (Staphylococcus aureus [21]): 11.8 mm; zone of inhibition at 50 µg/mL (Staphylococcus aureus [22]): 12.2 mm; zone of inhibition at 100 µg/mL (Staphylococcus aureus [23]): 16.5 mm; zone of inhibition at 25 µg/mL (Candida albicans [24]): 9.1 mm; zone of inhibition at 50 µg/mL (Candida albicans [25]): 13.8 mm; zone of inhibition at 100 µg/mL (Candida albicans [26]): 21.5 mm; zone of inhibition at 25 µg/mL (Aspergillus niger [27]): 12.1 mm; zone of inhibition at 50 µg/mL (Aspergillus niger [28]): 15.8 mm; zone of inhibition at 100 µg/mL (Aspergillus niger [29]): 22.1 mm
3 | Cn1c(NN)nc(-c2ccccc2Cl)c(C#N)c1=O | 62 µg/mL (≈ 225 µM) | 46 µg/mL (≈ 167 µM) | 57 µg/mL (≈ 207 µM) | 58 µg/mL (≈ 210 µM) | 53.5% | 50.65 min | 52.38 min | 45.38 min | 67.33 min | 66.37 min | 60.86 min | 9.26 mm | 10.1 mm | 13.1 mm | 8.41 mm | 12.7 mm | 15.4 mm | 11.1 mm | 15.1 mm | 22.7 mm | zone of inhibition at 25 µg/mL (Staphylococcus aureus [21]): 12.8 mm; zone of inhibition at 50 µg/mL (Staphylococcus aureus [22]): 15.9 mm; zone of inhibition at 100 µg/mL (Staphylococcus aureus [23]): 19.3 mm; zone of inhibition at 25 µg/mL (Candida albicans [24]): 13.4 mm; zone of inhibition at 50 µg/mL (Candida albicans [25]): 17.9 mm; zone of inhibition at 100 µg/mL (Candida albicans [26]): 21.4 mm; zone of inhibition at 25 µg/mL (Aspergillus niger [27]): 11.2 mm; zone of inhibition at 50 µg/mL (Aspergillus niger [28]): 14 mm; zone of inhibition at 100 µg/mL (Aspergillus niger [29]): 19.4 mm
4 | CCOC(=O)c1cnn(-c2nc(-c3ccc(N(C)C)cc3)c(C#N)c(=O)n2C)c1N | 115 µg/mL (≈ 282 µM) | 119 µg/mL (≈ 292 µM) | 111 µg/mL (≈ 272 µM) | 98 µg/mL (≈ 241 µM) | 20.4% | 41.45 min | 46.58 min | 42.87 min | 49.79 min | 57.55 min | 58.72 min | 11.1 mm | 10.2 mm | 14 mm | 8.29 mm | 11.9 mm | 16.7 mm | 11.2 mm | 14.8 mm | 20.9 mm | zone of inhibition at 25 µg/mL (Staphylococcus aureus [21]): 10.1 mm; zone of inhibition at 50 µg/mL (Staphylococcus aureus [22]): 13.5 mm; zone of inhibition at 100 µg/mL (Staphylococcus aureus [23]): 16.5 mm; zone of inhibition at 25 µg/mL (Candida albicans [24]): 10.4 mm; zone of inhibition at 50 µg/mL (Candida albicans [25]): 13.7 mm; zone of inhibition at 100 µg/mL (Candida albicans [26]): 17.7 mm; zone of inhibition at 25 µg/mL (Aspergillus niger [27]): 10.2 mm; zone of inhibition at 50 µg/mL (Aspergillus niger [28]): 12.2 mm; zone of inhibition at 100 µg/mL (Aspergillus niger [29]): 18.3 mm
